Legend:
[1] = target: GABA-A receptor; anion channel; assay: Displacement of [3H]diazepam binding in rat brain membranes; assay type: cell membranes
Mus musculus [2] = assay: Effective dose required to prevent convulsions in mice after iv administration of 70 mg/kg of metrazole compound in antipentylene tetrazole test; assay type: functional
Outline: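 Male CF-1 mice, 50–54 days old, tested by a modified Everett–Richards method. Metrazole 70 mg/kg is given iv, and convulsions are scored.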

Mus musculus [3] = species: Mus musculus; assay: Effective dose required for […] in mice in rotarod test; assay type: functional

Compound	IC50 [1]	ED50 (Mus musculus [2])	ED50 (Mus musculus [3])
Clc1ccc2c(c1)C(c1ccccc1Cl)=NCc1cncnc1-2	1.7 nM	0.59 mg/kg	1.4 mg/kg
[O-][n+]1cnc2c(c1)CN=C(c1ccccc1Cl)c1cc(Cl)ccc1-2	1.25 nM	0.65 mg/kg	4.9 mg/kg
CN1C(=O)CN=C(c2ccccc2)c2cc(Cl)ccc21 [DIAZEPAM]		1.4 mg/kg	2.6 mg/kg
Oc1ccc(C2=NCc3cncnc3-c3ccc(Cl)cc32)c(Cl)c1	100 nM	> 100 mg/kg	> 1000 mg/kg
OC1N=C(c2ccccc2Cl)c2cc(Cl)ccc2-c2ncncc21 (centres undefined)	6.4 nM	0.74 mg/kg	4.8 mg/kg

Source: ChEMBL document CHEMBL1122391, “2-benzazepines. 6. Synthesis and pharmacological properties of the metabolites of 9-chloro-7-(2-chlorophenyl)-5H-pyrimido[5,4-d] [2]benzazepine” (J Med Chem, 1983)
